Screens (PubChem)
Shown are actives, neighbours in structure and some others; about 1.9% of the full set was active somewhere.
DAGLB inhibitor: diacylglycerol lipase beta (human) inhibition | Q8NCG7 | HEK293T DAGLB membrane lysate, EnzChek fluorogenic substrate | inhibition, % at 5.17 µM | 340,000 tested, 0.059% active | AID 504411; in the data active = inhibition above about 34%;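 note: 0% = enzyme with vehicle and 100% = wells lacking enzyme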
Tb MetRS inh: blocks T. brucei methionyl-tRNA synthetase activity. 360,000 tested, 0.4% active. AID 624268. inhibition, % at 11.9 µM. purified T. brucei MetRS, ATP depletion, Kinase-Glo luminescence;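 active = inhibition above a per-plate cutoff of the control wells' mean inhibition plus 3 SD, cut at about 5.5% in these data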;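 note: 0% = DMSO wells median and 100% = median of wells with control inhibitor compound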
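Material – parasite MetRS enzyme · Medium – HEPES-MgCl2-KCl buffer plus DTT, spermine, BSA, pyrophosphatase · Reagent – ATP, methionine and E. coli bulk tRNA substrates · Times – 15 min enzyme-compound preincubation, 2 h reaction, 10 min detection, 25 °C · Measured by – luminescence of leftover ATP · Evaluation – percent inhibition relative to median high and low control wells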
PLC-beta3 inh: PLC-beta3 (human) inhibition, primary screen. inhibition, % at 12.2 µM. 370,000 tested, 0.18% active. Purified PLC-beta3, fluorogenic substrate, fluorescence. Q01970; in the data active = inhibition above about 11%;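 note: 0% = median of compound wells on plate and 100% = full blocker control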
sPLA2-III inh: Inhibits HGIII-sPLA2 liposome hydrolysis, primary screen; Q9NZ20; QFRET BODIPY PC-A2 liposome hydrolysis, fluorescence; inhibition, % at 12.2 µM; 370,000 tested, 0.56% active; AID 743126;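 active = inhibition above mean plus 3 SD of compounds lying within the high and low control bounds, cut at about 19% in these data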;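 note: 0% = median of test compound wells and 100% = no enzyme DMSO wells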
Target sequence (Q9NZ20 whole entry, looked up): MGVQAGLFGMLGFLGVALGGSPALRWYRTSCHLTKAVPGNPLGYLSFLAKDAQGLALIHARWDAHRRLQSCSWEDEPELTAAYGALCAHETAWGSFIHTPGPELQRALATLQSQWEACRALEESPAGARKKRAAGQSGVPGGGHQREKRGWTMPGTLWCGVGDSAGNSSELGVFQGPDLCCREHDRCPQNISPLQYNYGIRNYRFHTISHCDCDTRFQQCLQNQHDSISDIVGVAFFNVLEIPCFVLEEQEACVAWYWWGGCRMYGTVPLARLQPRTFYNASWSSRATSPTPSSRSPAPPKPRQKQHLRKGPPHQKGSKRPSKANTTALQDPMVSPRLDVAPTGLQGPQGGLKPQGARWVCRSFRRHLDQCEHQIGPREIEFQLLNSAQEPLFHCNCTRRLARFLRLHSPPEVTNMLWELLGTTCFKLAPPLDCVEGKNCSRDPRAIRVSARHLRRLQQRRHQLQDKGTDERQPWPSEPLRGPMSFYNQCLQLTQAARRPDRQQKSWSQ
PLCg1 inh: blocks human PLC-gamma1 enzyme activity | 370,000 tested, 0.84% active | inhibition, % at 12.2 µM | purified PLC-gamma1, fluorogenic substrate, fluorescence; in the data active = inhibition above about 9.5%
DAGLB confirm: DAGLB (human) inhibition, confirmation screen; shares compounds with DAGLB inhibitor; HEK293T DAGLB membrane lysate, EnzChek fluorogenic substrate; inhibition, % at 5.17 µM; 190 tested, 73% active; AID 504445;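 active = mean inhibition over triplicate wells above a set limit taken from the primary lipase screen, cut at about 34% in these data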;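 note: 0% = DAGLB with DMSO and 100% = wells lacking DAGLB enzyme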
Tb MetRS conf: Trypanosoma brucei MetRS inhibition confirmed; shares compounds with Tb MetRS inh; T. brucei MetRS enzyme, luminescence (ATP depletion); inhibition, % at 11.9 µM; 1,400 tested, 93% active; AID 624412; in the data active = inhibition above about 7%
Jurkat tox: Jurkat T cell cytotoxicity for MetRS hits; AID 624413; inhibition, % at 8.3 µM; 1,400 tested, 12% active; Jurkat cells viability, ATP luminescence; shares compounds with Tb MetRS inh; in the data active = inhibition above about 15%;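 note: 0% = vehicle and 100% = reference inhibitor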
TbMetRS FP orth: inhibits T. brucei methionyl tRNA synthetase in orthogonal FP test | 1,400 tested, 44% active | purified T. brucei MetRS, fluorescence polarization | shares compounds with Tb MetRS inh | inhibition, % at 11.9 µM; in the data active = inhibition above about 17%;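 note: 0% = vehicle wells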
* marks the source's active call; other numbers are inactive results.

For Cc1ccc(C2=C(O)C(=O)C(c3ccc(C)cc3)=C(O)C2=O)cc1 the results were DAGLB inhibitor 59.6*, Tb MetRS inh -0.4, PLC-beta3 inh -3.7, sPLA2-III inh -10.1, PLCg1 inh -7.5 and DAGLB confirm 25.1.
For COc1ccc(C2C(C(=O)N3CCOCC3)CC(=O)N2c2ccc(OC)cc2)cc1 (stereo not given) the results were PLC-beta3 inh -1.2, sPLA2-III inh 3.5 and PLCg1 inh -2.1.
`C/C(=N/NC(=O)c1ccc(C)s1)c1cccc(NC(=O)COc2ccc(Cl)cc2Cl)c1` gave DAGLB inhibitor 0.5, Tb MetRS inh -0.3, PLC-beta3 inh -1.8, sPLA2-III inh 5.0 and PLCg1 inh 4.1.
Screening S=c1[nH]nc(-c2cc(-c3ccccc3)n[nH]2)n1/N=C/C=C/c1ccccc1 returned DAGLB inhibitor 10.9, Tb MetRS inh -0.2, PLC-beta3 inh -8.0, sPLA2-III inh 15.0 and PLCg1 inh -0.9.
CC1=NN(c2ccccc2)C(=O)C1N=Nc1ccc(N)cc1 (stereo not given) was read as DAGLB inhibitor 35.0*, Tb MetRS inh -2.9, PLC-beta3 inh -3.5, sPLA2-III inh 16.3, PLCg1 inh -1.8 and DAGLB confirm 38.4*.
For COc1ccc(OC)c(NC(=O)CSc2nnc(CNC(=O)c3ccccc3F)o2)c1 the results were DAGLB inhibitor 35.8*, Tb MetRS inh -0.9, PLC-beta3 inh -4.1, sPLA2-III inh 5.5, PLCg1 inh 2.6 and DAGLB confirm -6.2.
For C[C@H](NC(=O)C(c1ccccc1)c1ccccc1)c1ccccc1 the results were DAGLB inhibitor -2.3, Tb MetRS inh -1.0, PLC-beta3 inh -1.3, sPLA2-III inh -7.8 and PLCg1 inh 5.6.
`Cc1nc2ccccc2c2oc(C(=O)N3CCC(C)CC3)cc12` gave DAGLB inhibitor -3.0, Tb MetRS inh -0.9, PLC-beta3 inh -3.9, sPLA2-III inh -5.7 and PLCg1 inh 5.3.
For N#C/C(=C/c1ccc(O)c(O)c1)C(=O)NCc1ccc(Cl)cc1 the results were DAGLB inhibitor 44.9*, Tb MetRS inh 14.9*, PLC-beta3 inh -27.0, sPLA2-III inh -9.1, PLCg1 inh -11.6, DAGLB confirm 24.2, Tb MetRS conf 36.3*, Jurkat tox 17.0* and TbMetRS FP orth 11.0.
`O=[N+]([O-])c1ccc(N2CCN(c3ccccc3O)CC2)c(Cl)c1` gave DAGLB inhibitor 2.1, Tb MetRS inh 7.0*, PLC-beta3 inh 3.4, sPLA2-III inh 6.8, PLCg1 inh 2.0, Tb MetRS conf 12.1*, Jurkat tox 18.3* and TbMetRS FP orth 0.9.
For O=C1[C@@H]2Cc3c([nH]c4ccccc34)C(c3cccc([N+](=O)[O-])c3)N2C(=O)CN1CCCO (stereo not given in full) the results were DAGLB inhibitor 0.1, Tb MetRS inh 95.6*, PLC-beta3 inh 0.6, sPLA2-III inh -3.7, PLCg1 inh -0.8, Tb MetRS conf 95.4*, Jurkat tox -0.6 and TbMetRS FP orth 92.7*.
For CCCCC(=O)N(Cc1ccccc1)c1ccccc1C(=O)Nc1cc(OC)ccc1OC the results were PLC-beta3 inh -25.2, sPLA2-III inh 7.5 and PLCg1 inh -9.2.
`CCCN1/C(=C2/SC(=S)N(CC)C2=O)C=Cc2ccccc21` gave DAGLB inhibitor 33.4, Tb MetRS inh -1.3, PLC-beta3 inh 3.0, sPLA2-III inh 14.4 and PLCg1 inh 1.5.
